From ChEMBL document CHEMBL4610004, “Lipidated α/Sulfono-α-AA heterogeneous peptides as antimicrobial agents for MRSA” (Bioorg Med Chem, 2020)
In brackets after ≈: the same amount, converted by molar mass. Activity calls are given as the source filed them. No cut-off for these calls is given here.

Columns and labels:
Staphylococcus aureus [1] = assay: Antibacterial activity against methicillin-resistant Staphylococcus aureus ATCC 33591 assessed as reduction in bacterial growth incubated for 18 hrs by broth microdilution method; conditions: ATCC 33591, 18 h
[2] = Selectivity index, ratio of HC50 for human RBC to MIC for methicillin-resistant Staphylococcus aureus ATCC 33591; type: toxicity; conditions: red blood cells (erythrocytes)
In short: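 Selectivity = HC50 / MIC. For HC50, PBS-washed human RBCs (spun 1000g, 10 min) are diluted to 5% v/v and mixed 1:1 with twofold peptide dilutions. After 1 h at 37 °C, plates are spun and the diluted supernatant is read at 540 nm. PBS sets 0% and 0.1% Triton X-100 sets 100% hemolysis. MIC is by OD600 broth microdilution, 18 h, 37 °C.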

Staphylococcus aureus [3] = assay: Bactericidal activity against methicillin-resistant Staphylococcus aureus ATCC 33591 assessed as reduction in bacterial colonies formation at 12.5 ug/ml incubated for 120 min followed by dilution of the suspension and further incubation for 20 hrs on agar plate by time kill assay; type: functional, organism-based
In short: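 Bacteria are exposed to a range of peptide concentrations and sampled at 0, 10, 20, 30, 60 and 120 min. At each time point 100 µL of suspension is taken, diluted, and plated on agar for 20 h at 37 °C. Colonies are counted and expressed as log CFU/mL versus time. Done in triplicate.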

Staphylococcus aureus [4] = assay: Induction of cell membrane disruption in methicillin-resistant Staphylococcus aureus ATCC 33591 assessed as increase in PI-positive cells at 5 ug/ml incubated for 2 hrs by DAPI and PI dye based fluorescence microscopy; type: organism-based
In short: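 Mid-log MRSA is incubated at 37 °C with peptide (5 µg/mL); the methods give 4 h and the legend gives 2 h. Cells are pelleted (3000g, 15 min) and PBS-washed. They are stained with DAPI (10 µg/mL, 0 °C, 15 min, dark), washed, then stained with PI (5 µg/mL). Untreated cells serve as controls. Imaged by optical microscopy at 100×.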

Staphylococcus aureus [5] = assay: Induction of cell membrane disruption in methicillin-resistant Staphylococcus aureus ATCC 33591 assessed as increase in depolarization measured for 30 mins by DiSC3 dye based fluorescence assay; type: organism-based
In short: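 Mid-log cells are washed in 5 mM HEPES then 5 mM glucose. They are resuspended (10⁸ CFU/mL) in HEPES/glucose/KCl 1:1:1 with 2 µM DiSC3. Fluorescence (ex 622, em 670 nm) is monitored 30 min at room temperature until minimal. Peptide is then added and the fluorescence rise followed as depolarization. Three trials, each in duplicate.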

[6] = Hemolytic activity in human RBC assessed as hemoglobin release incubated for 1 hr; type: ADME, cell-based, Erythrocyte; conditions: red blood cells (erythrocytes)
In short: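 Human red blood cells washed in PBS, pelleted at 1000g for 10 min, resuspended at 5% v/v. Compound serially diluted two-fold (50 µL) and mixed with 50 µL of the RBC suspension. Incubated 1 h at 37 °C, centrifuged 10 min at 3500 rpm, supernatant diluted with PBS, hemoglobin read at 540 nm. PBS defines 0% and 0.1% Triton X-100 defines 100% hemolysis. HC50 reported.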

Compound | MIC (Staphylococcus aureus [1]) | also measured
CCCCCCCCCCCC(=O)N[C@@H](CCCCN)C(=O)NCCN([C@@H](C)C(N)=O)S(=O)(=O)c1ccc(Cl)cc1 | 5 µg/mL (≈ 8.11 µM) | 
CCCCCCCCCCCCCCCC(=O)N[C@@H](CCCCN)C(=O)NCCN([C@@H](C)C(=O)NCCN([C@@H](C)C(=O)NCCN([C@@H](C)C(N)=O)S(=O)(=O)c1ccc(Br)cc1)S(=O)(=O)c1ccc(Br)cc1)S(=O)(=O)c1ccc(Br)cc1 | > 25 µg/mL | 
CCCCCCCCCCCCCC(=O)N[C@@H](CCCCN)C(=O)NCCN([C@@H](C)C(N)=O)S(=O)(=O)c1ccc(Cl)cc1 | 5 µg/mL (≈ 7.76 µM) | 
CCCCCCCCCCCCCCCC(=O)N[C@@H](CCCCN)C(=O)NCCN([C@@H](C)C(=O)NCCN([C@@H](C)C(=O)NCCN([C@@H](C)C(N)=O)S(=O)(=O)c1ccc(Cl)cc1)S(=O)(=O)c1ccc(Cl)cc1)S(=O)(=O)c1ccc(Cl)cc1 | > 25 µg/mL | 
CCCCCCCCCCCCCCCC(=O)N[C@@H](CCCCN)C(=O)NCCN([C@@H](C)C(N)=O)S(=O)(=O)c1ccc(Cl)cc1 | 1 µg/mL (≈ 1.49 µM) | selectivity ratio [2]: 62.5; Activity (Staphylococcus aureus [3]): Active; Activity (Staphylococcus aureus [4]): Active; Activity (Staphylococcus aureus [5]): Active; HC50 at 1 h [6]: 62.5 µg/mL
CCCCCCCCCCCCCCCC(=O)N[C@@H](CCCCN)C(=O)NCCN([C@@H](C)C(=O)NCCN([C@@H](C)C(N)=O)S(=O)(=O)c1ccc(Br)cc1)S(=O)(=O)c1ccc(Br)cc1 | 5 µg/mL (≈ 4.76 µM) | 
CCCCCCCCCCCCCCCC(=O)N[C@@H](CCCCN)C(=O)NCCN([C@@H](C)C(N)=O)S(=O)(=O)c1ccccc1 | 5 µg/mL (≈ 7.84 µM) | 
CCCCCCCC(=O)N[C@@H](CCCCN)C(=O)NCCN([C@@H](C)C(N)=O)S(=O)(=O)c1ccc(Cl)cc1 | > 25 µg/mL | 
CCCCCCCCCC(=O)N[C@@H](CCCCN)C(=O)NCCN([C@@H](C)C(N)=O)S(=O)(=O)c1ccc(Cl)cc1 | > 25 µg/mL | 
CCCCCCCCCCCCCCCC(=O)N[C@@H](CCCCN)C(=O)NCCN([C@@H](C)C(=O)NCCN([C@@H](C)C(=O)NCCN([C@@H](C)C(N)=O)S(=O)(=O)c1ccccc1)S(=O)(=O)c1ccccc1)S(=O)(=O)c1ccccc1 | 10 µg/mL (≈ 8.72 µM) | 
CCCCCCCCCCCCCCCC(=O)N[C@@H](CCCCN)C(=O)NCCN([C@@H](C)C(=O)NCCN([C@@H](C)C(N)=O)S(=O)(=O)c1ccccc1)S(=O)(=O)c1ccccc1 | 2 µg/mL (≈ 2.24 µM) | 
CCCCCCCCCCCCCCCC(=O)N[C@@H](CCCCN)C(=O)NCCN([C@@H](C)C(N)=O)S(=O)(=O)c1ccc(Br)cc1 | 2 µg/mL (≈ 2.79 µM) | 
CCCCCCCCCCCCCCCC(=O)N[C@@H](CCCCN)C(=O)NCCN([C@@H](C)C(=O)NCCN([C@@H](C)C(N)=O)S(=O)(=O)c1ccc(Cl)cc1)S(=O)(=O)c1ccc(Cl)cc1 | 10 µg/mL (≈ 10.4 µM) | 
